Activity calls are given as the source filed them.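 The calls were made as follows: active = mean EC50 below 10 µM; inactive = the rest.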
What follows are compounds tested against Apelin receptor (Homo sapiens) (UniProt P35414) (assay: apelin receptor activation by small molecules – cell-based, CHO-K1 AGTRL-1, PathHunter luminescence, set 4, SAR follow-up (AID 493183)). Details: CHO-K1 AGTRL-1 PathHunter beta-arrestin.
How it was run: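 System: CHO-K1 APJ β-arrestin enzyme-fragment complementation cell line | Timing: Cells seeded overnight, compound exposure 90 min at 25 °C, detection 60 min | Technique: Luminescence from β-gal fragment complementation after adding detection reagent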

Apelin receptor (Homo sapiens), sequence (P35414 whole entry, looked up, the tested form may be a part): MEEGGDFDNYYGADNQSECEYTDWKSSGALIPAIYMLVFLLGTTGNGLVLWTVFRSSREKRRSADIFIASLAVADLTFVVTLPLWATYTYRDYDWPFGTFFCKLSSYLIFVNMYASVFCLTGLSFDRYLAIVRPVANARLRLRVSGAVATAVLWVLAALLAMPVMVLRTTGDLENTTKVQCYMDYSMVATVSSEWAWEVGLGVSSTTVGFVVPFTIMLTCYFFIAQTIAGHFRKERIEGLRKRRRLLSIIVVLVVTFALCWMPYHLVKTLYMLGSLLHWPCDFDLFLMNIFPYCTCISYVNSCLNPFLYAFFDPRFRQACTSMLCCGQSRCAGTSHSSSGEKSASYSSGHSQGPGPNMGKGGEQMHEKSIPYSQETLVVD

With `CC1=CC(=O)C(C(C)C)=C/C1=N/OS(=O)(=O)c1ccc(C(C)(C)C)cc1` as the compound, how does the EC50 read?
Its EC50 is “inactive”.

How did the EC50 turn out when `CC1=CC(=O)C(C(C)C)=C/C1=N/OS(=O)(=O)c1cccnc1` was run?
The EC50 was 6.45 µM.

`COC(=O)c1cc(NS(=O)(=O)c2ccccc2)ccc1O` was tested. Which EC50 did it give?
The EC50 was > 79 µM (inactive).

How did the EC50 turn out when `CC1=CC(=O)C(C(C)C)=C/C1=N/OS(=O)(=O)c1ccc(OC(F)(F)F)cc1` was run?
Its EC50 is 3.82 µM.

`CC1=CC(=O)C(C(C)C)=C/C1=N/OS(=O)(=O)c1ccc(C(F)(F)F)cc1` was tested. Which EC50 did it give?
The EC50 was 3.69 µM.

With `Cc1cc(O)c(C(C)C)cc1NS(=O)(=O)c1ccccc1` as the compound, how does the EC50 read?
Its EC50 is > 79 µM (inactive).

For `O=S(=O)(Nc1cc(Cl)c(O)c(Cl)c1)c1ccccc1`, which EC50 is on record?
Its EC50 is > 79 µM (inactive).
